Assay results taken from ChEMBL document CHEMBL1140294 (J Med Chem, 2005).

What was measured:
Format in all cases: cell-based
[1] = target: T1, ATP-dependent translocase ABCB1 (Homo sapiens, UniProt P08183); assay: Reversal of P-gp-mediated multidrug resistance in doxorubicin-resistant human K562 cells assessed as drug concentration causing half-maximal increase in nuclear pirarubicin concentration; details: read-out: Activity
[2] = target: T1, ATP-dependent translocase ABCB1; assay: Reversal of P-gp-mediated multidrug resistance in doxorubicin-resistant human K562 cells assessed as increase in nuclear pirarubicin concentration
[3] = target: T1, ATP-dependent translocase ABCB1; assay: Reversal of P-gp-mediated multidrug resistance in human K562 cells assessed as drug concentration causing 40% increase in nuclear pirarubicin concentration
Method in brief: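 Doxorubicin-resistant K 562 cells in exponential phase. Pirarubicin uptake monitored by fluorescence at 590 nm (ex 480 nm) in HEPES buffer (pH 7.25) at 37 °C. The reported value, [I]0.5, is the modulator concentration giving a 40% increase in nuclear pirarubicin concentration (α = 0.4).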

T1 sequence (P08183 whole entry): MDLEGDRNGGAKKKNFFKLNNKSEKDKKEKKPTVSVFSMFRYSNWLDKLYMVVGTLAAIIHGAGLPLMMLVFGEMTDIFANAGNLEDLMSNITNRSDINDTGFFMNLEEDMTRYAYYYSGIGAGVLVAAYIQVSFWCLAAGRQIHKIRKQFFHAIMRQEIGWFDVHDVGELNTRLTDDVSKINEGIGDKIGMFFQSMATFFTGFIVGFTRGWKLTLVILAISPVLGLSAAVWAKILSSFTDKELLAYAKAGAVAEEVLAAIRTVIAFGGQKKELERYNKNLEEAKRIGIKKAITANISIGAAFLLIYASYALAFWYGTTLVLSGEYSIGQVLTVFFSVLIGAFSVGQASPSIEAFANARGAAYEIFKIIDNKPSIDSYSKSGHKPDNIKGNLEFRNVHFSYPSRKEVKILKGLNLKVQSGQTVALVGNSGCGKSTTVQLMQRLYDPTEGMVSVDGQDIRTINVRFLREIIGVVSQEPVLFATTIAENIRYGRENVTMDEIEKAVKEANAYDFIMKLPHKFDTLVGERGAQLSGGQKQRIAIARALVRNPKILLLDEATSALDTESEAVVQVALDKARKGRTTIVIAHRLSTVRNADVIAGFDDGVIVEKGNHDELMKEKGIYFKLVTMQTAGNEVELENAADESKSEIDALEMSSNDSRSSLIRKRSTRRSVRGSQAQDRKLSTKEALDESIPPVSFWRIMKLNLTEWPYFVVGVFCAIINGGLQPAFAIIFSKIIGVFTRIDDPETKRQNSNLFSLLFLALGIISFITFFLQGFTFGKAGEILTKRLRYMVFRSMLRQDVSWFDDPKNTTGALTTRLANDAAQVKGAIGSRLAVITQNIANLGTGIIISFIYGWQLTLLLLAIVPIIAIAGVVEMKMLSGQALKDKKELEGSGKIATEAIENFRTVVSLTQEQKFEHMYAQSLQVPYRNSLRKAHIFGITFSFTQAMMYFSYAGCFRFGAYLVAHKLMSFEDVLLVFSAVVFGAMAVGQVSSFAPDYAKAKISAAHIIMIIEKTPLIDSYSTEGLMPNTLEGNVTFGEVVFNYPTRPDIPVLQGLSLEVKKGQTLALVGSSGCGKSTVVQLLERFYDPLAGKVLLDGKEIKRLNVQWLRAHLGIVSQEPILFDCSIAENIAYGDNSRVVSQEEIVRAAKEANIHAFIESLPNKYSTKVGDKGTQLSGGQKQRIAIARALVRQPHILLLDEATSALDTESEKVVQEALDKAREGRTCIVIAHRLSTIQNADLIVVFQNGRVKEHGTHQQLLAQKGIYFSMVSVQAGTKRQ

| SMILES | EC50 [1] [nM] | Alpha max [2] | Activity [3] [µM] |
| --- | --- | --- | --- |
| COc1cc(/C=C/C(=O)OCCCN(C)CCN(C)CCCOC(=O)c2cc(OC)c(OC)c(OC)c2)cc(OC)c1OC | 1300 | 0.78 |  |
| COc1cc(/C=C/C(=O)OCCCN(C)CCN(C)CCCOC(=O)c2c3ccccc3cc3ccccc23)cc(OC)c1OC | 190 | 0.7 |  |
| CN(CCCOC(=O)c1c2ccccc2cc2ccccc12)CCN(C)CCCOC(=O)c1c2ccccc2cc2ccccc12 |  | 0.5 | 0.8 |
| COc1cc(/C=C/C(=O)OCCCN(C)CCN(C)CCCOC(=O)/C=C/c2cc(OC)c(OC)c(OC)c2)cc(OC)c1OC | 2600 | 0.8 |  |
| COc1ccc(C(C#N)(CCC(=O)OCCCN(C)CCN(C)CCCOC(=O)c2c3ccccc3cc3ccccc23)C(C)C)cc1OC (stereo unspecified) | 400 | 0.74 |  |
| COc1ccc(C(C#N)(CCC(=O)OCCCN2CCN(CCCOC(=O)c3c4ccccc4cc4ccccc34)CC2)C(C)C)cc1OC (stereo unspecified) | 620 | 0.65 |  |
| COc1cc(/C=C/C(=O)OCCN(C)CCOC(=O)C2c3ccccc3-c3ccccc32)cc(OC)c1OC | 800 | 0.7 |  |
| COc1cc(/C=C/C(=O)OCCCN2CCN(CCCOC(=O)C3c4ccccc4-c4ccccc43)CC2)cc(OC)c1OC | 230 | 0.7 |  |
| COc1cc(/C=C/C(=O)OCCOCCN(C)CCOCCOC(=O)c2c3ccccc3cc3ccccc23)cc(OC)c1OC | 170 | 0.84 |  |
| COc1cc(/C=C/C(=O)OCCCN2CCN(CCCOC(=O)/C=C/c3cc(OC)c(OC)c(OC)c3)CC2)cc(OC)c1OC | 370 | 0.8 |  |
| COc1cc(/C=C/C(=O)OCCCN(C)CCCOC(=O)c2cc(OC)c(OC)c(OC)c2)cc(OC)c1OC | 600 | 0.9 |  |
| COc1cc(/C=C/C(=O)OCCN(C)CCOC(=O)c2cc(OC)c(OC)c(OC)c2)cc(OC)c1OC | 3100 | 0.86 |  |
| COc1cc(/C=C/C(=O)OCCCNCCCOC(=O)c2cc(OC)c(OC)c(OC)c2)cc(OC)c1OC | 500 | 1 |  |
| COc1cc(/C=C/C(=O)OCCN(C)CCOC(=O)c2ccccc2)cc(OC)c1OC | 3700 | 0.86 |  |
| COc1cc(/C=C/C(=O)OCCCN(C)CCCOC(=O)c2c3ccccc3cc3ccccc23)cc(OC)c1OC | 180 | 0.78 |  |
| COc1cc(/C=C/C(=O)OCCCNCCCOC(=O)c2c3ccccc3cc3ccccc23)cc(OC)c1OC | 210 | 0.74 |  |
| COc1ccc(C(C#N)(CCC(=O)OCCCNCCCOC(=O)c2c3ccccc3cc3ccccc23)C(C)C)cc1OC (stereo unspecified) | 2100 | 0.9 |  |

| SMILES | EC50 [1] [nM] | Alpha max [2] | Activity [3] [µM] |
| --- | --- | --- | --- |
| COc1cc(/C=C/C(=O)OCCCCCN(C)CCCCCOC(=O)c2c3ccccc3cc3ccccc23)cc(OC)c1OC | 100 | 0.8 |  |
| COc1cc(/C=C/C(=O)OCCN(C)CCOC(=O)c2ccc(OC)c(OC)c2OC)cc(OC)c1OC | 6400 | 0.8 |  |
| COc1cc(/C=C/C(=O)OCCCCCCCN(C)CCCCCCCOC(=O)c2c3ccccc3cc3ccccc23)cc(OC)c1OC | 150 | 0.55 |  |
| COc1cc(/C=C/C(=O)OCCOCCN(C)CCOCCOC(=O)c2cc(OC)c(OC)c(OC)c2)cc(OC)c1OC | 4200 | 0.9 |  |
| COc1cc(/C=C/C(=O)OCCOCCNCCOCCOC(=O)c2cc(OC)c(OC)c(OC)c2)cc(OC)c1OC | 7000 | 1 |  |
| COc1cc(/C=C/C(=O)OCCCN(C)CCN(C)CCCOC(=O)C2c3ccccc3-c3ccccc32)cc(OC)c1OC | 570 | 0.64 |  |
| COc1cc(/C=C/C(=O)OCCCCCN(C)CCCCCOC(=O)C2c3ccccc3-c3ccccc32)cc(OC)c1OC | 110 | 0.83 |  |
| COc1cc(/C=C/C(=O)OCCCCCCN(C)CCCCCCOC(=O)c2cc(OC)c(OC)c(OC)c2)cc(OC)c1OC | 2000 | 0.6 |  |
| COc1cc(/C=C/C(=O)OCCCCCCCN(C)CCCCCCCOC(=O)c2cc(OC)c(OC)c(OC)c2)cc(OC)c1OC | 1000 | 0.55 |  |
| COc1ccc(C(C#N)(CCCN(C)c2c3ccccc3cc3ccccc23)C(C)C)cc1OC (stereo unspecified) | 50 | 0.7 |  |
| COc1cc(/C=C/C(=O)OCCCCCN(C)CCCCCOC(=O)c2cc(OC)c(OC)c(OC)c2)cc(OC)c1OC | 800 | 0.84 |  |
| COc1cc(/C=C/C(=O)OCCCN2CCN(CCCOC(=O)c3cc(OC)c(OC)c(OC)c3)CC2)cc(OC)c1OC | 380 | 0.61 |  |
| O=C(OCCCN1CCN(CCCOC(=O)c2c3ccccc3cc3ccccc23)CC1)c1c2ccccc2cc2ccccc12 |  | 0.5 | 2.5 |
| COc1cc(/C=C/C(=O)OCCCCCCN(C)CCCCCCOC(=O)c2c3ccccc3cc3ccccc23)cc(OC)c1OC | 610 | 0.68 |  |
| COc1cc(/C=C/C(=O)OCCN(C)CCOC(=O)c2c3ccccc3cc3ccccc23)cc(OC)c1OC | 1000 | 0.84 |  |
| COc1cc(/C=C/C(=O)OCCCN2CCN(CCCOC(=O)c3c4ccccc4cc4ccccc34)CC2)cc(OC)c1OC | 160 | 0.9 |  |
